Test results reported in the RNAGym collection of RNA variant scans (doi:10.1126/science.aae0568).
Variants at the floor of the assay were thinned out.

B1: tRNA (parent)
chain: GUUCCGUUGGCGUAAUGGUAACGCGUCUCCCUCCUAAGGAGAAGACUGCGGGUUCGAGUCCCGUACGGAACG

Variants of: B1
Test: yeast fitness relative to wild type (ratio to wild type); higher = fitter; tRNA-Arg(CCU), competitive growth, 37 C, YPD
Summary of the method: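 Amplicons of the tRNA-Arg(CCU) gene were sequenced, 100-nucleotide paired-end, from the start population and from each end population of a pooled yeast competition. The competition, in six parallel replicates, lasted 24 hours in YPD at 37°C. Fitness relative to wild type was calculated from changes in genotype frequencies. Genotypes had to have ≥ 100 starting reads, and estimates < 0.5 were set to 0.5.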

| Variant | yeast fitness |
| --- | --- |
| U26A G41C C66A A70C | 0.663 |
| U26A C49U G52C | ≤ 0.5 |
| U26A C27G C62A | ≤ 0.5 |
| U26A A40C | 0.755 |
| U26A C49G A70C | 0.574 |
| U26A G41A C66A | ≤ 0.5 |
| U26A G41U C55U | ≤ 0.5 |
| G25C U26G A40U C46G A70U | ≤ 0.5 |
| U26A A36G A37G C46G C49U U54C A70G | 0.754 |
| U26C C31U C49U C66G | ≤ 0.5 |
| U26A C31G A36U U54C C55G | ≤ 0.5 |
| U26A A43U G68A | ≤ 0.5 |
| U26A C34G A45G | 0.517 |
| U26A G44C C62U | 0.622 |
| U26A G44C C62A | 0.598 |
| U26A A43U A69U | 0.695 |
| U26C U28A C29G A69U | ≤ 0.5 |
| U26A C34U U47G U64A | ≤ 0.5 |
| U26C C61U U64A | 0.526 |
| U26C A57C | 0.611 |
| G25U A36U G56C A65C | 0.521 |
| U26C A37G | 0.634 |
| U26A C27G C31G G38C | ≤ 0.5 |
| U26C C29G A69U | 0.572 |

| Variant | yeast fitness |
| --- | --- |
| U26A A40U G58A A70C | ≤ 0.5 |
| U26C C30A | 0.815 |
| U26C C30G | 0.651 |
| U26C A40C A43G G44A | ≤ 0.5 |
| U26A C27G C31U C46A A65C G68A | 0.626 |
| U26C A65C | 0.819 |
| U26C A65G | 0.932 |
| U26C A65U | 0.896 |
| U26C C27U G67C | 0.713 |
| U26A C46U | 0.874 |
| U26A C66A A69C | ≤ 0.5 |
| U26A G44C | 0.886 |
| U26C C46A C61U G67A | ≤ 0.5 |
| U26C C62U G67A | 0.542 |
| U26A A36G G56C | ≤ 0.5 |
| U26A A43C A45U C55U A65C | ≤ 0.5 |
| G25C G39C U54G A65U | 0.514 |
| U26C C66U | 0.823 |
| U26C C66G | 0.674 |
| U26A A43C G52U C55A | ≤ 0.5 |
| G25U A36U | 0.531 |
| U26C U32A C34U G38C G51A A57C C66U | 0.66 |
| G25C G39C G44C | ≤ 0.5 |
| U26A C49U C61G | ≤ 0.5 |

| Variant | yeast fitness |
| --- | --- |
| U26A U35A G48C | ≤ 0.5 |
| U26A U64C | 0.856 |
| U26A C34U C62A | ≤ 0.5 |
| G25C U53C G58A | 0.605 |
| G25C U26G C46G C61A A70U | ≤ 0.5 |
| U26C C46A U47G G50A A69U | ≤ 0.5 |
| G25C U26G C46G C60G | ≤ 0.5 |
| U26A G38C U47G | ≤ 0.5 |
| U26C G41A U47C C61G C62U | ≤ 0.5 |
| G25C U26G C46G A70U | 0.62 |
| U26C C34U G44C U47G | ≤ 0.5 |
| U26C C46A C61U | ≤ 0.5 |
| G25U C30U A40U | ≤ 0.5 |
| U26C C30G C61U A70G | 0.689 |
| U26C G48A C55U | 0.561 |
| U26A C29G G58A A70C | 0.631 |
| U26A U28A C31U G51A | ≤ 0.5 |
| G25C U35C A42C C46A G48C C61A | ≤ 0.5 |
| G25C U28C U59C | 0.694 |
| U26C C62U | 0.823 |
| U26C G48A A57G C61G | 0.501 |
| G25C G41C C46U U59C A65U | ≤ 0.5 |
| U26C C27G C60U | ≤ 0.5 |
| G25C U26G G51C | ≤ 0.5 |

| Variant | yeast fitness |
| --- | --- |
| U26C G51C | 0.663 |
| G25C U28C C55A | 0.539 |
| G25U A36U G56C U64C A65C | ≤ 0.5 |
| G25C U32C A37G A69G A70G | ≤ 0.5 |
| G25C G63C | 0.716 |
| U26C C31G A43C | 0.78 |
| U26A C61U | 0.817 |
| U26A C61A | 0.656 |
| U26A C31G A36C G41A C55G | ≤ 0.5 |
| U26A C46U A65C | 0.631 |
| U26C C34A | 0.817 |
| U26C G38A A43C A65C | ≤ 0.5 |
| U26A C27U C46G | 1 |
| U26A U47G U54C | ≤ 0.5 |
| U26A C31A A37U A43U | ≤ 0.5 |
| U26C C66G G68C | ≤ 0.5 |
| U26C U32C C66U | 0.676 |
| U26C C29G C49U | ≤ 0.5 |
| U26A C49A | 0.637 |
| G25C G63A A65C | 0.6 |
| G25C U32C G41A | ≤ 0.5 |
| U26A U59A | 0.822 |
| U26C C30U C60A | ≤ 0.5 |
| U26A G52A A70U | ≤ 0.5 |

| Variant | yeast fitness |
| --- | --- |
| G25C G58C | 1 |
| G25C U26G C46G A69U | 0.521 |
| U26A U32C C49G | 0.575 |
| U26C C66G A69C | ≤ 0.5 |
| U26C C46G C62G G67U | ≤ 0.5 |
| U26C C61A C66U | 0.525 |
| G25C U64A | 0.709 |
| G25C U26C | 0.904 |
| U26C A45U | 0.716 |
| G25C U47G G52A | 0.549 |
| U26A A37C A57U | ≤ 0.5 |
| G25C U59C | 0.932 |
| G25C U59G | 0.678 |
| U26C C49A | 0.598 |
| U26C C49U | 0.833 |
| U26C G39C C55A C60G | ≤ 0.5 |
| U26C G44A G68U | 0.533 |
| U26A C62U | 0.934 |
| U26A C62G | 0.69 |
| U26C C29G G68C | 0.558 |
| U26A C60G | 0.691 |
| U26C A36C G56C | 0.633 |
| U26A G44C G68C | 0.563 |
| U26A A65U G67A | 0.62 |

| Variant | yeast fitness |
| --- | --- |
| U26A C27G | 0.57 |
| U26C G39A U59C | 0.604 |
| U26A A36C C61U | ≤ 0.5 |
| U26C A37U A57G | 0.658 |
| U26C A40G A57C | 0.56 |
| U26C A45U U53A U59A | 0.512 |
| U26C A36C U64A A70C | ≤ 0.5 |
| U26C A69U | 0.906 |
| G25C U32G A65G | ≤ 0.5 |
| U26C C31U C46A G48C A57U | 0.649 |
| U26A U35C A45U | 0.746 |
| G25C U35A | 0.604 |
| G25C U35C | 0.862 |
| U26A C27U G41A A65G | 0.534 |
| U26A C30U U54A | ≤ 0.5 |
| U26C U32A C34U G38C G51A A57C | 0.653 |
| U26C G52A A70C | ≤ 0.5 |
| U26C A40U | 0.846 |
| U26C A40C | 0.941 |
| U26C U32A C34U G38C G51A A57C A65C | ≤ 0.5 |
| U26C A37U U54A | ≤ 0.5 |
| U26A C34U G50A A69U | ≤ 0.5 |
| U26A C30U A37U | ≤ 0.5 |
| U26C C30G G41A G56A C60G C62U G68A | ≤ 0.5 |

| Variant | yeast fitness |
| --- | --- |
| U26A C31U G68A | 0.716 |
| U26C G44A A70U | 0.657 |
| G25C U28A C33A | 0.539 |
| U26A U28A C31U C55U C66G | ≤ 0.5 |
| U26A A42U | 0.981 |
| U26A C30A C62U | 0.585 |
| G25U C29A G56C | ≤ 0.5 |
| U26A U28C C30G A37C | ≤ 0.5 |
| U26C C29U G63A | 0.672 |
| U26A U32A | 0.805 |
| U26A U32C | 0.936 |
| U26C G56C A57C | ≤ 0.5 |
| U26A C31G C62U | 0.647 |
| U26C C29A C30A A45U | 0.582 |
| G25C U35A A37U G67A A70G | ≤ 0.5 |
| U26C G63C | 0.76 |
| U26C C29G U35C | ≤ 0.5 |
| U26A U54A A70U | 0.69 |
| U26C C31A G38C | 0.529 |
| U26A U53A | 0.557 |
| U26A U53G | 0.704 |
| G25C G56C C61G | ≤ 0.5 |
| U26A A37C C61A | ≤ 0.5 |
